According to ChEMBL document CHEMBL5346886 (Eur J Med Chem, 2023):
Values after ≈ are worked out from the molar mass of the structure shown. Active and inactive are the calls of the source. The calls are words filed in the database; no cut-off is given here.

Experiments:
[1] = system: Feline infectious peritonitis virus; assay: Antiviral activity against Feline infectious peritonitis virus infected in CRFK cells assessed as reduction in viral copy pre-infected with cells for 1 hrs followed by compound addition and measured after 48 hrs by RT-qPCR analysis; type: functional, organism-based; details: Alphacoronavirus 1, CRFK
Procedure, shortened: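 CRFK cells (CCoV, FIPV) or ST cells (TGEV) were grown in DMEM with 10% FBS at 37 °C, 5% CO2. At 80% confluence they were washed in serum-free medium and infected at MOI 0.01 for 1 h at 37 °C. Compounds were then added at 0.1–100 μmol/L, with DMSO as blank. After 48 h, cells and supernatants were analysed by qRT-PCR. Inhibition came from viral copy number, and EC50 from curve fitting.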

[2] = Solubility of the compound; type: physicochemical
Murine hepatitis virus [3] = assay: Antiviral activity against murine hepatitis virus-A59 infected in BALB/c mouse model of acute liver injury assessed as reduction in plasma ALT level at 10 to 200 mg/kg, po administered once daily one hour post infection and measured after 3 days; type: functional, organism-based; details: dose 10-200 mg/kg, time 3.0 day
Procedure, shortened: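 Male BALB/c mice were infected intranasally with MHV-A59 (30 μL, TCID50 = 10−7.125/100 μL) and dosed orally once daily from 1 hpi for four days in 15% Cremophor EL/82.5% PBS/2.5% DMSO. At 3 dpi, blood from 4 euthanized mice per group was left to clot at room temperature and centrifuged. Serum ALT and AST were measured on a clinical chemistry analyzer.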

[4] = Drug metabolism in Sprague-Dawley rat assessed as hydrolysis-mediated GS-441524 metabolite formation at 5 mg/kg, iv administered as single dose and measured after 24 hrs by LC-MS/MS analysis; type: ADME, organism-based; details: in vivo
Murine hepatitis virus [5] = assay: Antiviral activity against murine hepatitis virus-A59 infected in BALB/c mouse assessed as remission of hemorrhage in liver at 200 mg/kg, po administered once daily one hour post infection and measured after 3 days by H&E staining based analysis; type: functional, organism-based; details: time 3.0 day
Procedure, shortened: (§1)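 In male BALB/c mice (3–4 weeks), MHV-A59 was given intranasally (30 μL, TCID50 = 10−7.125/100 μL). Oral dosing once daily in a Cremophor EL/PBS/DMSO vehicle began at 1 hpi and lasted four days. At 3 dpi, lungs and livers from 4 mice per group were fixed in zinc formalin and paraffin-embedded. Sections of about 4 μm were stained with H&E and examined at 200× and 400×.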

Murine hepatitis virus [6] = assay: Antiviral activity against Murine hepatitis virus-A59 infected in mouse L929 cells assessed as reduction in viral copy pre-infected with cell for 1 hrs followed by compound addition and measured after 48 hrs by RT-qPCR analysis; type: functional, organism-based; details: Murine coronavirus
Procedure, shortened: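 L929 cells in DMEM with 10% FBS were washed serum-free at 80% confluence and infected with MHV-A59 at MOI 0.01 for 1 h at 37 °C. Compounds were added at 0.1–100 μmol/L, with DMSO as blank control. After 48 h at 37 °C, the viral M gene in supernatant was measured by qRT-PCR. Percent inhibition was derived from copy number and EC50 from curve fitting.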

Murine hepatitis virus [7] = assay: Antiviral activity against murine hepatitis virus-A59 infected in BALB/c mouse assessed as reduction in TNF-alpha production in lungs at 200 mg/kg, po administered once daily one hour post infection and measured after 3 days by ELISA analysis; type: functional, organism-based; details: time 3.0 day
Procedure, shortened: (§2)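 MHV-A59 was inoculated intranasally into male BALB/c mice (30 μL, TCID50 = 10−7.125/100 μL), with oral dosing once daily from 1 hpi for four days. At 3 dpi, 0.1 g lung or liver from 4 mice per group was homogenized in 0.9 mL water at 4 °C and centrifuged. Supernatant IFN-β was read by ELISA; TNF-α, IFN-γ, IL-1β, IL-6 and CXCL10 by multi-analyte kit, with OD 450 nm against standards.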

Murine hepatitis virus [8] = assay: Potency index, ratio of GS-441524 EC50 to test compound EC50 for antiviral activity against Murine hepatitis virus-A59 infected in mouse L929 cells assessed as reduction in viral copy pre-infected with cell for 1 hrs followed by compound addition and measured after 48 hrs by RT-qPCR analysis; type: functional
[9] = Drug distribution in BALB/c mouse kidney assessed as hydrolyzed GS-441524 metabolite at 200 mg/kg, po administered as single dose and measured after 1 hrs by LC-MS/MS analysis; type: ADME, organism-based; details: in vivo
[10] = Drug metabolism in Sprague-Dawley rat assessed as hydrolysis-mediated ibuprofen metabolite formation at 25 mg/kg, po administered as single dose and measured after 24 hrs by LC-MS/MS analysis; type: ADME, organism-based; details: in vivo
Procedure, shortened: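 Male SD rats (n = 3), fasted 12 h, dosed intragastrically; jugular vein blood into EDTA-K2 tubes at 0.25, 0.5, 1, 2, 3, 4, 6, 8 and 24 h; plasma protein-precipitated with acetonitrile, filtered, analytes measured by LC/MS/MS; noncompartmental PK analysis; mean ± SD.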

Murine hepatitis virus [11] = assay: Antiviral activity against murine hepatitis virus-A59 infected in BALB/c mouse assessed as remission of fulminant hepatitis in liver at 200 mg/kg, po administered once daily one hour post infection and measured after 3 days by H&E staining based analysis; type: functional, organism-based; details: time 3.0 day; procedure, shortened: as §1
Murine hepatitis virus [12] = assay: Antiviral activity against murine hepatitis virus-A59 infected in BALB/c mouse assessed as reduction in TNF-alpha production in liver at 10 to 100 mg/kg, po administered once daily one hour post infection and measured after 3 days by ELISA analysis; type: functional, organism-based; details: dose 10-100 mg/kg, time 3.0 day; procedure, shortened: as §2
[13] = Toxicity in BALB/c mouse infected with murine hepatitis virus-A59 assessed as effect on survival at 50 to 200 mg/kg, po administered once daily one hour post infection and measured after 23 days; details: in vivo, 552 h
[14] = Drug distribution in BALB/c mouse liver assessed as hydrolyzed GS-441524 metabolite at 200 mg/kg, po administered as single dose and measured after 1 hrs by LC-MS/MS analysis; type: ADME, organism-based; details: in vivo
[15] = Drug distribution in BALB/c mouse plasma assessed as hydrolyzed GS-441524 metabolite at 200 mg/kg, po administered as single dose and measured after 1 hrs by LC-MS/MS analysis; type: ADME, organism-based; details: in vivo
Murine hepatitis virus [16] = assay: Antiviral activity against murine hepatitis virus-A59 infected in BALB/c mouse assessed as reduction in IL-1beta production in lungs at 200 mg/kg, po administered once daily one hour post infection and measured after 3 days by ELISA analysis; type: functional, organism-based; details: time 3.0 day; procedure, shortened: as §2
[17] = Drug distribution in BALB/c mouse lung assessed as hydrolyzed ibuprofen metabolite at 200 mg/kg, po administered as single dose and measured after 1 hrs by LC-MS/MS analysis; type: ADME, organism-based; details: in vivo
Murine hepatitis virus [18] = assay: Antiviral activity against murine hepatitis virus-A59 infected in BALB/c mouse assessed as reduction in IFN-gamma production in lungs at 200 mg/kg, po administered once daily one hour post infection and measured after 3 days by ELISA analysis; type: functional, organism-based; details: time 3.0 day; procedure, shortened: as §2
Murine hepatitis virus [19] = assay: Antiviral activity against murine hepatitis virus-A59 infected in BALB/c mouse assessed as alleviation of thickened alveolar septa in lungs at 200 mg/kg, po administered once daily one hour post infection and measured after 3 days by H&E staining based analysis; type: functional, organism-based; details: time 3.0 day; procedure, shortened: as §1
Murine hepatitis virus [20] = assay: Antiviral activity against murine hepatitis virus-A59 infected in BALB/c mouse assessed as alleviation of necrotic debris in lungs at 200 mg/kg, po administered once daily one hour post infection and measured after 3 days by H&E staining based analysis; type: functional, organism-based; details: time 3.0 day; procedure, shortened: as §1

CC(C)Cc1ccc(C(C)C(=O)OC[C@H]2O[C@@](C#N)(c3ccc4c(N)ncnn34)[C@H](O)[C@@H]2O)cc1 (stereo not given in full)
EC50 [1]: 7.34 µM | solubility [2]: 49.9 µM (≈ 23.9 µg/mL) | Activity (Murine hepatitis virus [3]): Active | Drug metabolism [4]: Metabolite_Detected | Activity (Murine hepatitis virus [5]): Active | EC50 (Murine hepatitis virus [6]): 1.15 µM | Activity (Murine hepatitis virus [7]): Active | Ratio EC50 (Murine hepatitis virus [8]): 8 | Drug uptake [9]: Active | Drug metabolism [10]: Metabolite_Detected | Activity (Murine hepatitis virus [11]): Active | Activity (Murine hepatitis virus [12]): Active | Activity [13]: Toxic | Drug uptake [14]: Active | Drug uptake [15]: Active | Activity (Murine hepatitis virus [16]): Active | Drug uptake [17]: Active | Activity (Murine hepatitis virus [18]): Active | Activity (Murine hepatitis virus [19]): Active | Activity (Murine hepatitis virus [20]): Active
